Experimental findings from ChEMBL document CHEMBL1914330 (Eur J Med Chem, 2011) are described below.

For series [1], the system named is HeLa. The series can be described thus: Cell cycle arrest in human HeLa cells assessed as decrease in cell accumulation in G1 phase after 24 hrs by propidium iodide staining-based flow cytometry. Type of series: functional. In outline: (§1)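 HeLa cells treated for 24 h over 0.06–0.5 µM. Cells fixed in ice-cold 70% ethanol, lysed with buffer containing RNase A and 0.1% Triton X-100, and stained with PI. DNA content read by flow cytometry, including the sub-G1 fraction. Mean ± SEM of three independent experiments.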

Series [2] relates to HeLa. The series can be described thus: Induction of apoptosis in human HeLa cells assessed as caspase-3 activation at 0.25 to 5 uM by flow cytometry. Conditions: TDE = time-dependent effect. In general terms: A flow cytometer gives signals particle by particle.
The nature of series [3]: Antiproliferative activity against human taxol-resistant A549-T12 cells after 72 hrs by MTT assay. Type of series: functional, cell-based. Conditions: A549, 72 h. The procedure, abridged:
(§2)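 Cells seeded at 8 × 10³ per well in complete medium and exposed to a range of compound concentrations at 37 °C for 72 h. Viability read by MTT test. IC50 taken as the concentration inhibiting proliferation by 50%.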
A general note: Formazan colour is commonly taken as a measure of viable cells.

A further series concerns CCRF-CEM. The series can be described thus: Ratio of IC50 for vinblastine-resistant human CEM/VBL100 cells to IC50 for human CEM cells. Type of series: functional.
Series [4] has as its system HeLa. The series can be described thus: Induction of apoptosis in human HeLa cells assessed as loss of mitochondrial membrane potential after 24 to 48 hrs by JC1 staining-based flow cytometric analysis. Type of series: functional, cell-based. In outline:
(§3)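 After 24 or 48 h treatment, HeLa cells were trypsinized and resuspended in HBSS with JC-1 (1 µM). Incubated 10 min at 37 °C, washed, and read by flow cytometry for red (590 nm) aggregate versus green (530 nm) monomer. Mean ± SEM of three experiments.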

For another series, the system named is A549. The series can be described thus: Ratio of IC50 for taxol-resistant human A549-T12 cells to IC50 for human A549 cells. Type of series: functional.
Series [5] relates to HeLa. The series can be described thus: Induction of apoptosis in human HeLa cells assessed as ROS production at 0.25 to 5 uM after 24 to 48 hrs by hydroethidine-staining-based flow cytometric analysis. Type of series: functional, cell-based. The procedure, abridged:
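HeLa cells treated 24 or 48 h, trypsinized and resuspended in HBSS containing HE (2.5 µM) or H₂DCFDA (0.1 µM). Incubated 10 min at 37 °C, resuspended in HBSS, and ROS read by flow cytometry. Mean ± SEM of three independent experiments.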

In series [6] the test system is HeLa. The series is described as follows: Induction of cell cycle arrest at G2/M phase in human HeLa cells assessed as disappearance of Cdc25C expression at 0.25 to 5 uM after 48 hrs by Western blot analysis. Type of series: functional, cell-based. The procedure, abridged:
(§4)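 HeLa cells treated for 24 or 48 h were washed in cold PBS and lysed on ice for 30 min. Lysates were cleared at 15,000 × g, run on SDS-PAGE and blotted. Membranes were probed 2 h at room temperature with antibodies to the target protein, then peroxidase secondary and ECL. Blots were reprobed for β-actin as loading control.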
For orientation: In western blotting, separated proteins are transferred to a membrane and probed.

Series [7] concerns HeLa. The series is described as follows: Induction of apoptosis in human HeLa cells assessed as loss of mitochondrial membrane potential at 0.25 to 5 uM by JC1 staining-based flow cytometric analysis. Type of series: functional, cell-based. Conditions: TDE = time-dependent effect. In outline: as §3
Series [8] concerns HeLa. The series is described as follows: Effect on Bcl2 protein expression in human HeLa cells at 0.25 to 0.5 uM after 24 hrs by Western blot analysis. Type of series: functional, cell-based. The procedure, abridged:
as §4

Series [9] has as its system LoVo. The series is described as follows: Antiproliferative activity against human LoVo cells after 72 hrs by MTT assay. Type of series: functional, cell-based. The procedure, abridged:
as §2

Series [10] concerns HeLa. The series can be described thus: Cell cycle arrest in human HeLa cells at G2/M phase after 24 hrs by propidium iodide staining-based flow cytometry. Type of series: functional. In outline:
as §1

Series [11] has as its system LoVo. The series can be described thus: Ratio of IC50 for doxorubicin-resistant human LoVo cells to IC50 for human LoVo cells. Type of series: functional.
Series [12] has as its system HeLa. The series can be described thus: Induction of apoptosis in human HeLa cells assessed as PARP cleavage at 0.25 to 5 uM by Western blot analysis. Type of series: functional, cell-based. Conditions: TDE = time-dependent effect. In outline:
as §4

Series [13] deals with HeLa. The series can be described thus: Antiproliferative activity against human HeLa cells after 2 days by coulter counter analysis. Type of series: functional, cell-based. Conditions: 48 h. The procedure, abridged:
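Cells suspended at 300,000–500,000 cells/mL and mixed 1:1 with diluted compound. Incubated at 37 °C for two days, then counted with a Coulter counter. IC50 is the concentration inhibiting proliferation by 50%, as mean ± SE from dose-response curves of at least three independent experiments.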

For a further series, the system named is Mus musculus. The series can be described thus: Toxicity in BALB/c nude mouse xenografted with human HT-29 cells assessed as organism mortality at 100 mg/kg, ip administered 3 times per week for 1 week measured on day 19. Type of series: organism-based. Also on record: dose 100 mg/kg, route intraperitoneal. Conditions: in vivo, 168 h. The procedure, abridged: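 HT-29 cells in log phase, suspended at 1 × 10⁷ cells/mL in serum-free RPMI 1640, 0.2 mL injected subcutaneously into the back of nude mice. At about 300 mm³, mice were randomised to vehicle or treatment groups (six per group). The compound was given in DMSO by i.p. injection at 0.01 mL/g body weight. Body weight was recorded on set days; mice were euthanised after 23 days.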

The test system of series [14] is HeLa. The series is described as follows: Cell cycle arrest in human HeLa cells assessed as decrease in cell accumulation in S phase at 0.5 uM after 24 hrs by propidium iodide staining-based flow cytometry. Type of series: functional. In outline: as §1
Series [15] in a line: Inhibition of bovine brain tubulin polymerization after 20 mins by turbidimetry. Details: species or system Bos taurus. In outline: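 Purified bovine brain tubulin at 10 µM was preincubated with compound in glutamate buffer at 30 °C, then cooled to 0 °C and GTP added. Samples were warmed to 30 °C in a recording spectrophotometer and assembly followed by turbidity.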

SMILES strings stand for the structures. Active and inactive are the calls of the source. No cut-off for these calls is given here.

`COc1cc(C(=O)c2sc(N3CCCC3)nc2N)cc(OC)c1OC`: the Activity entry in the series on HeLa [1] is “Dose-dependent effect”; in the series with HeLa [2], “tde”; in the series on HeLa [4], “Dose-dependent effect”; in the series with HeLa [7], “tde”; with HeLa [10] it was “Dose-dependent effect”; in the series with HeLa [12] it was “tde”. Also, the Activity entry in the series on Mus musculus was “Toxic”. Besides, the half-inhibitory concentration (IC50) (commonly the concentration needed to halve the response being measured) in [3] stood at 160 nM; in the series with LoVo [9], 100 nM; in the series on HeLa [13], 340 nM; in series [15] it was 1300 nM. Besides, the results for the “Ratio IC50” value with CCRF-CEM, in the series with A549 and in the series with LoVo [11] were 0.2, 4.3 and 4.3, respectively. Moreover, the outcome in the series on HeLa [5], in the series on HeLa [6] and in the series on HeLa [14] was Active. Besides, in the series with HeLa [8], the result was inactive.
